In brackets after ≈: the same amount, converted by molar mass.
Tests used:
Escherichia coli [1] = test: Minimum inhibitory concentration required for inhibition of D-alanyl-D-alanine ligase from Escherichia coli DC2 4353; format: functional
Outline: (§1)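 Organisms were mostly subcultured from agar into trypticase soy broth, 35 °C for 20 h; Pseudomonas was shaken at 250 rpm. MIC was the lowest concentration giving no visible growth or fewer than five colonies per spot.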

Serratia marcescens [2] = test: Minimum inhibitory concentration required for inhibition of D-alanyl-D-alanine ligase from Serratia marcescens 2840; format: functional; outline: as §1
Salmonella typhimurium [3] = test: Minimum inhibitory concentration required for inhibition of D-alanyl-D-alanine ligase from Salmonella Typhimurium 3860; format: functional, Salmonella enterica subsp. enterica serovar Typhimurium; conditions: Salmonella enterica; outline: as §1
Enterobacter cloacae [4] = test: Minimum inhibitory concentration required for inhibition of D-alanyl-D-alanine ligase from cloacae 2647; format: functional; outline: as §1
Escherichia coli [5] = test: Minimum inhibitory concentration required for inhibition of D-alanyl-D-alanine ligase from Escherichia coli 2891; format: functional; outline: as §1
Escherichia coli [6] = test: Minimum inhibitory concentration required for inhibition of D-alanyl-D-alanine ligase from Escherichia coli Tem 2+ 4351; format: functional; outline: as §1
Staphylococcus aureus [7] = test: Minimum inhibitory concentration required for inhibition of D-alanyl-D-alanine ligase from Staphylococcus aureus 2865; format: functional; outline: as §1
Enterococcus faecalis [8] = test: Minimum inhibitory concentration required for inhibition of D-alanyl-D-alanine ligase from Streptococcus faecalis 2864; format: functional; outline: as §1
Pseudomonas aeruginosa [9] = test: Minimum inhibitory concentration required for inhibition of D-alanyl-D-alanine ligase from Pseudomonas aeruginosa 4279; format: functional
Outline: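 Inocula were subcultured from agar into trypticase soy broth and grown at 35 °C for 20 h, with the Pseudomonas strain shaken at 250 rpm. MIC was taken as the lowest concentration giving no visible growth or fewer than five colonies per inoculation spot.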

Proteus vulgaris [10] = test: Minimum inhibitory concentration required for inhibition of D-alanyl-D-alanine ligase from proteus vulgaris 2829; format: functional; outline: as §1
Klebsiella pneumoniae [11] = test: Minimum inhibitory concentration required for inhibition of D-alanyl-D-alanine ligase from Klebsiella pneumoniae 4005; format: functional; outline: as §1
[12] = system: D-alanine--D-alanine ligase (Enterococcus faecalis); test: ATP dependent inhibition of D-alanine--D-alanine ligase after 24 hours at 10 uM concentration
[13] = system: D-alanine--D-alanine ligase (Enterococcus faecalis); test: ATP dependent inhibition of D-alanine--D-alanine ligase after 4 hours at 10 uM concentration
Salmonella typhimurium [14] = test: Minimum inhibitory concentration required for growth inhibition of Salmonella Typhimurium 3860; conditions: Salmonella enterica subsp. enterica serovar Typhimurium
Serratia marcescens [15] = test: Minimum inhibitory concentration required for growth inhibition of Serratia marcescens 2840
Enterococcus faecalis [16] = test: Minimum inhibitory concentration required for growth inhibition of Streptococcus faecalis 2864
Staphylococcus aureus [17] = test: Minimum inhibitory concentration required for growth inhibition of Staphylococcus aureus 2865
Escherichia coli [18] = test: Minimum inhibitory concentration required for growth inhibition of Escherichia coli DC2 4353
Enterobacter cloacae [19] = test: Minimum inhibitory concentration required for growth inhibition of cloacae 2647
Proteus vulgaris [20] = test: Minimum inhibitory concentration required for growth inhibition of proteus vulgaris 2829
Escherichia coli [21] = test: Minimum inhibitory concentration required for growth inhibition of Escherichia coli 2891
Escherichia coli [22] = test: Minimum inhibitory concentration required for inhibition of D-alanyl-D-alanine ligase from Escherichia coli Tem 2+ 4351 in the presence of F-D-Ala ug/mL; format: functional
Enterococcus faecalis [23] = test: Minimum inhibitory concentration required for inhibition of D-alanyl-D-alanine ligase from Streptococcus faecalis 2864 in the presence of F-D-Ala ug/mL; format: functional
Pseudomonas aeruginosa [24] = test: Minimum inhibitory concentration required for inhibition of D-alanyl-D-alanine ligase from Pseudomonas aeruginosa 4279 in the presence of F-D-Ala ug/mL; format: functional
Klebsiella pneumoniae [25] = test: The inhibition of D-alanyl-D-alanine ligase from Klebsiella pneumoniae 4005 in the presence of F-D-Ala ug/mL; format: functional
Klebsiella pneumoniae [26] = test: Minimum inhibitory concentration required for growth inhibition of Klebsiella pneumoniae 4005
Pseudomonas aeruginosa [27] = test: Minimum inhibitory concentration required for growth inhibition of Pseudomonas aeruginosa 4279

Row | SMILES | MIC (Escherichia coli [6]) [µg/mL] | MIC (Enterococcus faecalis [8]) [µg/mL] | MIC (Pseudomonas aeruginosa [9]) [µg/mL] | MIC (Klebsiella pneumoniae [11]) [µg/mL] | inhibition [12] [%] | inhibition [13] [%] | MIC (Salmonella typhimurium [14]) [µg/mL] | MIC (Serratia marcescens [15]) [µg/mL] | MIC (Enterococcus faecalis [16]) [µg/mL] | MIC (Staphylococcus aureus [17]) [µg/mL] | MIC (Escherichia coli [18]) [µg/mL] | MIC (Enterobacter cloacae [19]) [µg/mL] | MIC (Proteus vulgaris [20]) [µg/mL] | MIC (Escherichia coli [21]) [µg/mL] | MIC (Klebsiella pneumoniae [26]) [µg/mL] | MIC (Pseudomonas aeruginosa [27]) [µg/mL] | further results
1 | CCCCCCCC(CP(=O)(O)[C@@H](C)N)C(=O)O (some centres undefined) | 128 (≈ 458 µM) | 64 (≈ 229 µM) | > 256 | 64 (≈ 229 µM) | 53 | 75 |  |  |  |  |  |  |  |  |  |  | MIC (Escherichia coli [1]): 32 µg/mL (≈ 115 µM); MIC (Serratia marcescens [2]): > 256 µg/mL; MIC (Salmonella typhimurium [3]): 128 µg/mL (≈ 458 µM); MIC (Enterobacter cloacae [4]): 256 µg/mL (≈ 917 µM); MIC (Escherichia coli [5]): 128 µg/mL (≈ 458 µM); MIC (Staphylococcus aureus [7]): 128 µg/mL (≈ 458 µM); MIC (Proteus vulgaris [10]): 128 µg/mL (≈ 458 µM)
2 | CCC(CP(=O)(O)C(C)N)C(=O)O (centres undefined) |  |  |  |  |  |  | > 256 | > 256 | 2 (≈ 9.56 µM) | > 256 | 8 (≈ 38.2 µM) | 256 (≈ 1220 µM) | 128 (≈ 612 µM) | 256 (≈ 1220 µM) |  |  | 
3 | C[C@@H](CP(=O)(O)[C@@H](C)N)C(=O)O | 128 (≈ 656 µM) | 128 (≈ 656 µM) | 128 (≈ 656 µM) | 128 (≈ 656 µM) |  |  |  |  |  |  |  |  |  |  |  |  | MIC (Escherichia coli [22]): 128 µg/mL; MIC (Enterococcus faecalis [23]): 8 µg/mL; MIC (Pseudomonas aeruginosa [24]): 128 µg/mL; MIC (Klebsiella pneumoniae [25]): 128 µg/mL
4 | CC(N)P(=O)(O)CC(CCCc1ccccc1)C(=O)O (centres undefined) |  |  |  |  |  |  | 128 (≈ 428 µM) | > 256 | 256 (≈ 855 µM) | 256 (≈ 855 µM) | 128 (≈ 428 µM) | > 256 | > 256 | 128 (≈ 428 µM) | 256 (≈ 855 µM) | > 256 | 
5 | CSC(CP(=O)(O)C(C)N)C(=O)O (centres undefined) |  |  |  |  | 96 | 96 |  | 256 (≈ 1130 µM) | 4 (≈ 17.6 µM) | > 256 | 64 (≈ 282 µM) | 128 (≈ 563 µM) | 4 (≈ 17.6 µM) |  | 128 (≈ 563 µM) | 64 (≈ 282 µM) | 

— ChEMBL document CHEMBL1124203, “Phosphinic acid inhibitors of D-alanyl-D-alanine ligase” (J Med Chem, 1988)
